These results are taken from ChEMBL document CHEMBL1154369, “Betulin-derived compounds as inhibitors of alphavirus replication” (J Nat Prod, 2009).

Data set [1] in a line: Cytotoxicity against human HuH7 cells assessed as cell viability at 500 uM after 24 hrs. Format: cell-based, Huh-7. The settings on record: read-out: Activity. In outline:
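Huh-7 human hepatocellular carcinoma cells exposed 24 h to derivative at 500 µM in an extended cytotoxicity analysis. Viability measured as intracellular ATP content and reported as surviving fraction.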

The subject of data set [2] is Semliki Forest virus. Description: Antiviral activity against SFV infected in BHK cells assessed as decrease in surviving virus fraction at 200 uM treated 1 hr after viral adsorption measured after 5 hrs by luciferase reporter gene assay. The data set is classed as functional, organism-based. In outline:
(§1)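 Time-of-addition run with SFV-Rluc at high multiplicity (5 PFU/cell) in BHK-21 cultures, covering a single replication cycle. Compound present throughout (0-5 h), only during adsorption (0-1 h), at 1-5 h, or at 2-5 h. Surviving fraction is the remaining Renilla luciferase activity, read at 5 h per legend (4.5 h in text); means ± SD, n = 4.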

The test system of data set [3] is Semliki Forest virus. In words: Antiviral activity against SFV infected in BHK cells after 14 hrs by luciferase reporter gene assay. Format: functional, organism-based. A digest of the protocol:
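SFV-Rluc reporter virus from infectious cDNA clone; BHK-21 cells infected at low multiplicity (0.001 PFU/cell) and incubated 14 h, spanning over 2 infectious cycles. Serial dilutions of each derivative tested. Luciferase read-out as surviving virus fraction. IC50 from a sigmoidal dose-response fit; means ± SD, n = 6. 3′-Amino-3′-deoxyadenosine (20 µM) served as screen positive control.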

The subject of data set [4] is Semliki Forest virus. In words: Antiviral activity against SFV infected in BHK cells assessed as decrease in surviving virus fraction at 50 uM treated during time of viral adsorption for 1 hr measured after 5 hrs by luciferase reporter gene assay. The data set is classed as functional, organism-based. In outline: as §1
For data set [5], the system named is Semliki Forest virus. Description: Antiviral activity against SFV infected in BHK cells assessed as surviving virus fraction at 50 uM after 14 hrs by luciferase reporter gene assay in presence of 50 ug/ml guanosine. The data set is classed as functional, organism-based.
Data set [6] in a line: Cytotoxicity against human HuH7 cells assessed as cell viability at 50 uM after 24 hrs.
In data set [7] the test system is Semliki Forest virus. Description: Antiviral activity against SFV infected in BHK cells assessed as decrease in surviving virus fraction at 200 uM treated during time of viral adsorption for 1 hr measured after 5 hrs by luciferase reporter gene assay. The data set is classed as functional, organism-based. A digest of the protocol:
as §1

The subject of data set [8] is Semliki Forest virus. In words: Antiviral activity against SFV infected in BHK cells assessed as decrease in surviving virus fraction at 50 uM treated 2 hr after viral adsorption measured after 5 hrs by luciferase reporter gene assay. The data set is classed as functional, organism-based. In outline: as §1
For data set [9], the system named is Semliki Forest virus. Description: Antiviral activity against SFV infected in BHK cells assessed as decrease in surviving virus fraction at 50 uM treated 1 hr after viral adsorption measured after 5 hrs by luciferase reporter gene assay. The data set is classed as functional, organism-based. A digest of the protocol: as §1
The subject of data set [10] is Semliki Forest virus. In words: Antiviral activity against SFV infected in BHK cells assessed as surviving virus fraction at 50 uM after 14 hrs by luciferase reporter gene assay. The data set is classed as functional. Also noted: scale not given here.
Another data set has as its system Sindbis virus. In words: Antiviral activity against Sindbis virus infected in BHK cells assessed as inhibition of RNA synthesis after 14 hrs by [3H]uridine incorporation assay. The data set is classed as functional, organism-based. A digest of the protocol: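 Sindbis virus from infectious cDNA clone grown in BHK-21 cells. Viral RNA synthesis rate measured by [3H]-uridine labeling. Serial compound dilutions from 16 pM to 50 µM. IC50 from nonlinear regression to sigmoidal dose-response curves; means ± SD, n = 4.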

Data set [11] deals with Semliki Forest virus. In words: Antiviral activity against SFV infected in BHK cells assessed as decrease in surviving virus fraction at 200 uM treated 2 hr after viral adsorption measured after 5 hrs by luciferase reporter gene assay. Format: functional, organism-based. In outline:
as §1

In data set [12] the test system is Semliki Forest virus. Description: Antiviral activity against SFV infected in BHK cells assessed as surviving virus fraction at 20 uM after 14 hrs by luciferase reporter gene assay. Format: functional. In outline: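 BHK-21 cells were infected with the luciferase marker virus SFV-Rluc, made from an infectious cDNA clone, at a low multiplicity of 0.001 PFU/cell. Infection ran through more than 2 infectious cycles over a 14 h incubation, and the read-out was luciferase reporter activity. The surviving fraction was the percentage of viral replication remaining. The screen was automated and run in triplicate.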

For data set [13], the system named is Semliki Forest virus. Description: Antiviral activity against SFV infected in BHK cells assessed as surviving virus fraction at 200 uM after 14 hrs by luciferase reporter gene assay in presence of 50 ug/ml guanosine. The data set is classed as functional, organism-based.

Active and inactive are the calls of the source. No cut-off for these calls is given here. A value given as a limit tells only on which side of the number the result lay.

With `CC(=O)OC[C@]12CC[C@]3(C(C)C)C1=C1[C@H](C[C@@H]4[C@@]5(C)CC[C@H](OC(C)=O)C(C)(C)[C@@H]5CC[C@@]4(C)[C@]1(C)CC2)n1c(=O)n(-c2ccccc2)c(=O)n13`, the viability at 24 h, 500 µM in [1] is over 80%. In addition, the outcome in the data set with Semliki Forest virus [2], in the data set on Semliki Forest virus [5], in the data set with Semliki Forest virus [8] and in the data set with Semliki Forest virus [9] was Active. The IC50 was 19.7 µM in the data set with Semliki Forest virus [3] (read-out: IC50), 19.5 µM in the data set on Semliki Forest virus [3] (read-out: pIC50 (converted)), 6.1 µM with Sindbis virus (read-out: IC50) and 6.17 µM in the data set with Sindbis virus (read-out: pIC50 (converted)). The outcome in the data set with Semliki Forest virus [4] and with Semliki Forest virus [7] was inactive. Moreover, the viability at 24 h, 50 µM in data set [6] is 87%. Also, the Activity in the data set on Semliki Forest virus [10] stood at 13%.
Regarding `C=C(C)[C@@H]1CC[C@]2(C(=O)O)CC[C@]3(C)[C@H](CC[C@@H]4[C@@]5(C)CC[C@H](O)C(C)(C)[C@@H]5CC[C@]43C)[C@@H]12` [BETULINIC ACID], in data set [1], the viability at 24 h, 500 µM is over 80%. For the same compound, the result with Semliki Forest virus [2], in the data set with Semliki Forest virus [5], in the data set with Semliki Forest virus [11], in the data set with Semliki Forest virus [8] and in the data set on Semliki Forest virus [9] was Active. In addition, the IC50 was 14.6 µM with Semliki Forest virus [3] (read-out: IC50), 14.5 µM in the data set on Semliki Forest virus [3] (read-out: pIC50 (converted)), 0.5 µM in the data set with Sindbis virus (read-out: IC50) and 0.457 µM with Sindbis virus (read-out: pIC50 (converted)). For the same compound, the result with Semliki Forest virus [4] and with Semliki Forest virus [7] was inactive. For the same compound, in [6], the viability at 24 h, 50 µM was 123%. The Activity with Semliki Forest virus [10] was found to be 18%.
As for `Nc1ncnc2c1ncn2[C@@H]1O[C@H](CO)[C@@H](N)[C@H]1O`, the IC50 in the data set on Semliki Forest virus [3] (read-out: IC50) was determined as 18 µM. Besides, in the data set on Semliki Forest virus [12], the Activity came to 12%.
Regarding `C=C(C)[C@@H]1CC[C@]2(COC3CCCCO3)CC[C@]3(C)[C@H](CC[C@@H]4[C@@]5(C)CC[C@H](O)C(C)(C)[C@@H]5CC[C@]43C)[C@@H]12` (stereo not given in full), in data set [1], the viability at 24 h, 500 µM was over 80%. Moreover, the result in the data set on Semliki Forest virus [2], with Semliki Forest virus [5], with Semliki Forest virus [8] and with Semliki Forest virus [9] was Active. For the same compound, the IC50 was 17.2 µM with Semliki Forest virus [3] (read-out: IC50), 17.4 µM with Semliki Forest virus [3] (read-out: pIC50 (converted)), 1.9 µM with Sindbis virus (read-out: IC50) and 1.91 µM in the data set on Sindbis virus (read-out: pIC50 (converted)). Moreover, the outcome in the data set with Semliki Forest virus [4] and in the data set with Semliki Forest virus [7] was inactive. Besides, in [6], the viability at 24 h, 50 µM came out at 92%. Moreover, the Activity in the data set on Semliki Forest virus [10] turned out to be 11%.
As to `NC(=O)c1ncn([C@@H]2O[C@H](CO)[C@@H](O)[C@H]2O)n1` [RIBAVIRIN], the IC50 in the data set with Semliki Forest virus [3] (read-out: IC50) is 95.1 µM; with Semliki Forest virus [3] (read-out: pIC50 (converted)), 95.5 µM. In addition, the outcome with Semliki Forest virus [13] was inactive.
